Published values of several laboratories.
Each line is one published result; the experiments were not run side by side.
Target: Bone morphogenetic protein receptor type-1A (BMPR1A, Homo sapiens, UniProt P36894)

| SMILES | test | conditions | remaining binding |
| --- | --- | --- | --- |
| O=C(O)[C@H]1[C@H](Cn2nnc3ccccc3c2=O)CC[C@@H]1C(=O)c1ccc(OCCC2CCOCC2)cc1 | binding, competition with immobilised ligand | 1 µM | 61% |
| CN(C)c1ncc(F)c(-c2cnn3ncccc23)n1 | binding | 1 µM | 100% |
| CCN1CCN(Cc2ccc(C(=O)Nc3ccc(C)c(Oc4ccc5c(c4)CC(=O)N5)c3)cc2C(F)(F)F)CC1 | binding, competition with immobilised ligand | 1 µM | 100% |
| O=C(c1ccc(Nc2ncc(Cl)c(-c3cc4ccccc4s3)n2)cc1)N1CCC(N2CCCC2)CC1 | binding, competition with immobilised ligand | 1 µM | 60% |
| N[C@H]1CCN(c2nccc(-c3cnn4ncccc34)n2)C1 | binding | 1 µM | 75% |
| CC1=C(C#N)[C@@H](c2ccc3[nH]nc(C)c3c2)C(C#N)=C(c2ccc(Cl)cc2)N1 | binding, competition with immobilised ligand | 1 µM | 98.6% |
| CN(c1nccc(-c2cnn3ncccc23)n1)C1CC1 | binding | 1 µM | 78% |
| CS(=O)(=O)NCC[C@H](NC(=O)c1cncc2c1cnn2-c1ccc(F)cc1)c1ccnc(S(C)(=O)=O)c1 | binding, competition with immobilised ligand | 1 µM | 92% |
| COc1cnc(Nc2cccc(S(N)(=O)=O)c2)nc1N1CCN(c2ccccc2)C(=O)C1 | binding, competition with immobilised ligand | 1 µM | 67% |
| Cc1nccc(COC(=O)N2C[C@@H]3[C@@H](CNC(=O)c4ccc5[nH]nnc5c4)[C@@H]3C2)n1 | binding, competition with immobilised ligand | 1 µM | 85% |
| O=C(NCCCN1CCOCC1)c1ccc(Nc2ncc(Cl)c(-c3ccc(Cl)s3)n2)cc1 | binding, competition with immobilised ligand | 1 µM | 86% |
| c1cncc(-c2cccc(Nc3nccc(NC4CCCCC4)n3)c2)c1 | binding, competition with immobilised ligand | 10 µM | 73% |
| O=C(Nc1c[nH]nc1C(=O)NC1CCNCC1)c1cc(F)cc(F)c1 | binding, competition with immobilised ligand | 1 µM | 89% |
| CC(=O)N1CCC(c2ccc(C(=O)NC(=N)N)cc2C(F)(F)F)CC1 | binding, competition with immobilised ligand | 1 µM | 100% |
| CN(CCCC(F)(F)F)c1nccc(-c2cnn3ncccc23)n1 | binding | 1 µM | 83% |
| Nc1ncc2c(n1)-c1c([nH]c3ccc(C#CC4CC4)cc13)CCCC2 | binding, competition with immobilised ligand | 1 µM | 95% |
| O=C(NS(=O)(=O)c1ccc(NCC2CCOCC2)c([N+](=O)[O-])c1)c1ccc(N2CCN(Cc3ccc(C(F)(F)F)cc3-c3ccc(Cl)cc3)CC2)cc1Oc1cnc2[nH]ccc2c1 | cell-free assay, competition with immobilised ligand | 1 µM | 81% |
| FC(F)(F)Oc1cccc(-c2cnc3ccc(-c4ccncc4)nn23)c1 | cell-free assay, competition with immobilised ligand | 5 µM | 81% |
| C[C@H]1CCN(c2nccc(-c3cnn4ncccc34)n2)C1 | binding | 1 µM | 68% |
| O=C(NCCCN1CCOCC1)c1ccc(Nc2nccc(-c3cc4ccccc4s3)n2)cc1 | binding, competition with immobilised ligand | 1 µM | 78% |
